Converted amounts (≈) assume the structure as drawn.
Legend:
[1] = Oral absorption in beagle dog at 5 mg/kg, po by LC/MS/MS analysis; type: ADME, organism-based, Canis lupus familiaris; parameters: dose 5 mg/kg, route oral; details: in vivo
Outline: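 Naive male beagle dogs were dosed once, orally at 5 mg/kg in EtOH/PEG 400/50 mM citrate buffer pH 4 (5/40/55), or intravenously at 0.5 mg/kg for reference. Plasma was sampled over 24 h and processed by acetonitrile precipitation. Bioavailability %F = AUC_po × Dose_iv / (AUC_iv × Dose_po).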

[2] = AUC (0 to infinity) in jagular vein cannulated beagle dog at 0.5 mg/kg, iv by LC/MS/MS analysis; type: ADME, organism-based, Canis lupus familiaris; parameters: time infinity, dose 0.5 mg/kg, route intravenous; details: plasma
Outline: (§1)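 Naive male beagle dogs got a single intravenous infusion of 0.5 mg/kg in EtOH/PEG 400/water 5/20/75, adjusted to pH 4 with HCl. EDTA-K3 blood was collected over 24 h and plasma isolated. Plasma was precipitated with acetonitrile to a final 60%, filtered, dried, reconstituted in 20% acetonitrile and analysed.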

[3] = AUC (0 to infinity) in portal vein cannulated beagle dog at 0.5 mg/kg, iv by LC/MS/MS analysis; type: ADME, organism-based, Canis lupus familiaris; parameters: time infinity, dose 0.5 mg/kg, route intravenous; details: plasma; outline: as §1
[4] = Oral bioavailability in golden syrian hamster at 5 mg/kg; type: ADME, organism-based, Mesocricetus auratus; details: in vivo
Syrian golden hamster [5] = assay: Cmax in golden syrian hamster assessed as liver triphosphate level at 5 mg/kg, po by LC/MS/MS analysis; type: ADME, organism-based, Mesocricetus auratus; parameters: dose 5 mg/kg, route oral; details: in vivo
Outline: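 Groups of 12 Golden Syrian hamsters were dosed orally at 5 mg-equiv/kg. Vehicle was EtOH/PEG400/water buffered with 50 mM pH 4 citrate at 2.5 mg-equiv/mL. Liver was homogenized in four volumes of ice-cold 0.1% KOH/67 mM EDTA in 70% MeOH containing 0.25 μM Cl-ATP, then centrifuged, dried and reconstituted in 1 mM ammonium phosphate pH 7.0. Triphosphate was measured by LC/MS/MS, with endogenous ATP checked for sample stability.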

Syrian golden hamster [6] = assay: Cmax in golden syrian hamster assessed as liver triphosphate level at 1 mg/kg, iv by LC/MS/MS analysis; type: ADME, organism-based, Mesocricetus auratus; parameters: dose 1 mg/kg, route intravenous; details: in vivo
Outline: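 Golden Syrian hamsters in groups of 12, dosed iv at 1 mg-equiv/kg in EtOH/PEG400/water adjusted to pH 4 with HCl (0.5 mg-equiv/mL). Liver homogenised in ice-cold 70% MeOH with 0.1% KOH, 67 mM EDTA and 0.25 μM Cl-ATP internal standard, then centrifuged, dried and reconstituted. Triphosphate measured by LC/MS/MS; endogenous ATP checked for sample stability.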

[7] = Metabolic stability in human liver S9 fraction assessed as extraction at 2 uM after 90 mins by LC/MS/MS analysis; type: ADME, subcellular; details: read-out: Stability
Outline: (§2)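 Compound at 2 μM was incubated with human intestinal or hepatic S9 fraction plus NADPH and UDPGA for 90 min at 37 °C. Time-point samples were quenched in aqueous acetonitrile/methanol with internal standard and analysed by LC/MS/MS. Half-life came from an exponential first-order fit, and hepatic extraction was predicted from half-life using the well-stirred model.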

[8] = Half life in human intestinal S9 fraction at 2 uM by LC/MS/MS analysis; type: ADME, Intestine; outline: as §2
[9] = Permeability across basolateral to apical side in human Caco2 cells at 10 uM after 1 to 2 hrs by LC/MS/MS analysis; type: ADME, cell-based; details: Caco-2, read-out: permeability
Outline: (§3)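 Caco-2 monolayers were grown at least 21 days, and membrane integrity was checked by TEER after buffer equilibration. Test compound was dosed at 10 μM on the apical or basolateral side, in duplicate wells. Receiver samples at 1 and 2 h were precipitated with acetonitrile plus internal standard and run by LC/MS/MS.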

[10] = Permeability across apical to basolateral side in human Caco2 cells at 10 uM after 1 to 2 hrs by LC/MS/MS analysis; type: ADME, cell-based; details: Caco-2, read-out: permeability; outline: as §3
[11] = Aqueous solubility of the compound in phosphate buffer at pH 7 by reverse-phase UPLC-UV method; type: physicochemical
Outline: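 Excess solid was suspended in pH 7 phosphate buffer at ambient temperature, sonicated, then stirred for at least 2 h. After centrifugation, the supernatant was quantified by reverse-phase UPLC-UV.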

[12] = Lipophilicity, log D of the compound by HPLC/UV method; type: physicochemical
Outline: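 A 10 mM DMSO stock was diluted 1:100 into 1:1 acetonitrile/water, shaken 30 min, and analysed by HPLC/UV on a C18 column with 20 mM ammonium acetate/acetonitrile mobile phase.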

[13] = Cytotoxicity against human HuH7 cells after 3 days by fluorescence assay; type: cell-based; details: Huh-7 cells
Outline: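 Huh-7 HCV replicon cells were seeded at 2000 cells/well in medium without Geneticin. Compounds were added as ten-point 1:3 DMSO dilutions in quadruplicate (final DMSO 0.44%), with […] as the 100% cytotoxicity control. After 3 days at 37 °C, cells were washed and given 400 nM calcein AM for 30 min at RT, and fluorescence read at ex 490/em 520 nm. Signal was normalized to DMSO and puromycin wells, and CC50 taken from a four-parameter Hill fit.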

Hepatitis C virus = assay: Antiviral activity against HCV genotype 1b infected in human HuH7 cells assessed as inhibition of viral replication after 3 days by luminescence assay; type: functional, organism-based, Hepacivirus hominis; details: Huh-7, 72 h
Outline: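 Multiplex replicon assay carrying a renilla luciferase reporter, with stable GT1b, 1a and 2a replicons and chimeric 2b, 3a, 4a, 5a and 6a replicons. 2000 replicon cells/well in medium without Geneticin. Ten-step 1:3 serial dilutions, four replicates, 0.44% DMSO final. Incubated 3 days at 37 °C, 5% CO₂. Luminescence normalised to DMSO wells and to protease-inhibitor (ITMN-191) wells. EC50 from a four-parameter Hill fit.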

[14] = Metabolic stability in serum (unknown origin); type: ADME

SMILES: C[C@H](NP(=O)(OC[C@H]1O[C@@](C#N)(c2ccc3c(N)ncnn23)[C@](C)(O)[C@@H]1O)Oc1ccccc1)C(=O)OCC(C)(C)C (stereo partly drawn)
- Fa [1]: 13%
- AUC(0-inf) [2]: 0.09 µM·h
- AUC(0-inf) [3]: 0.25 µM·h
- bioavailability [4]: 5.6%
- Cmax (Syrian golden hamster [5]): 1440 nM
- Cmax (Syrian golden hamster [6]): 5180 nM
- hepatic extraction ratio at 1.5 h, 2 µM [7]: 0.94
- half-life at 2 µM [8]: 1.42 h
- Papp B→A at 10 µM [9]: 29.1 ×10⁻⁶ cm/s
- Papp A→B at 10 µM [10]: 0.69 ×10⁻⁶ cm/s
- solubility [11]: 115 µg/mL (≈ 191 µM)
- logD [12]: 2.3
- CC50 at 72 h [13]: 85000 nM
- EC50 (Hepatitis C virus): 180 nM

SMILES: C[C@H](NP(=O)(OC[C@H]1O[C@@](C#N)(c2ccc3c(N)ncnn23)[C@](C)(O)[C@@H]1O)Oc1ccccc1)C(=O)OC(C)(C)C (stereo partly drawn)
- hepatic extraction ratio at 1.5 h, 2 µM [7]: 0.84
- half-life at 2 µM [8]: > 10.2 h
- Papp B→A at 10 µM [9]: 31.1 ×10⁻⁶ cm/s
- Papp A→B at 10 µM [10]: 0.67 ×10⁻⁶ cm/s
- solubility [11]: 380 µg/mL (≈ 646 µM)
- logD [12]: 2.2
- CC50 at 72 h [13]: > 89000 nM
- EC50 (Hepatitis C virus): > 89000 nM

SMILES: C#C[C@@]1(c2ccc3c(N)ncnn23)O[C@H](CO)[C@@H](O)[C@@]1(C)O
- EC50 (Hepatitis C virus): > 89000 nM

SMILES: C[C@H](NP(=O)(OC[C@H]1O[C@@](C#N)(c2ccc3c(N)ncnn23)[C@](C)(O)[C@@H]1O)Oc1ccccc1)C(=O)OCc1ccccc1 (stereo partly drawn)
- Cmax (Syrian golden hamster [5]): 860 nM
- hepatic extraction ratio at 1.5 h, 2 µM [7]: 0.93
- half-life at 2 µM [8]: 2.15 h
- Papp B→A at 10 µM [9]: 25.3 ×10⁻⁶ cm/s
- Papp A→B at 10 µM [10]: 3.35 ×10⁻⁶ cm/s
- solubility [11]: 0.05 µg/mL (≈ 0.0803 µM)
- logD [12]: 2.2
- CC50 at 72 h [13]: 63000 nM
- EC50 (Hepatitis C virus): 330 nM

SMILES: CC(C)OC(=O)[C@H](C)NP(=O)(OC[C@H]1O[C@@](C#N)(c2ccc3c(N)ncnn23)[C@]2(C)OC(=O)O[C@H]12)Oc1ccccc1 (stereo partly drawn)
- Stability [14]: Stable
- Fa [1]: 29%
- Cmax (Syrian golden hamster [5]): 590 nM
- Cmax (Syrian golden hamster [6]): 1920 nM
- logD [12]: 2.6
- CC50 at 72 h [13]: > 89000 nM
- EC50 (Hepatitis C virus): 1410 nM

SMILES: CCOC(=O)[C@H](C)NP(=O)(OC[C@H]1O[C@@](C#N)(c2ccc3c(N)ncnn23)[C@](C)(O)[C@@H]1O)Oc1ccccc1 (stereo partly drawn)
- bioavailability [4]: 2.5%
- Cmax (Syrian golden hamster [5]): 570 nM
- Cmax (Syrian golden hamster [6]): 4480 nM
- hepatic extraction ratio at 1.5 h, 2 µM [7]: 0.89
- half-life at 2 µM [8]: 1.15 h
- Papp B→A at 10 µM [9]: 2.98 ×10⁻⁶ cm/s
- Papp A→B at 10 µM [10]: 0.17 ×10⁻⁶ cm/s
- solubility [11]: 108 µg/mL (≈ 193 µM)
- logD [12]: 1.6
- CC50 at 72 h [13]: > 89000 nM
- EC50 (Hepatitis C virus): 1450 nM

SMILES: CC[C@@H](C)OC(=O)[C@H](C)NP(=O)(OC[C@H]1O[C@@](C#N)(c2ccc3c(N)ncnn23)[C@](C)(O)[C@@H]1O)Oc1ccccc1 (stereo partly drawn)
- Stability [14]: Stable
- Fa [1]: 8.1%
- AUC(0-inf) [2]: 0.14 µM·h
- AUC(0-inf) [3]: 0.46 µM·h
- Cmax (Syrian golden hamster [5]): 1870 nM
- hepatic extraction ratio at 1.5 h, 2 µM [7]: 0.94
- half-life at 2 µM [8]: 7.68 h
- Papp B→A at 10 µM [9]: 37.5 ×10⁻⁶ cm/s
- Papp A→B at 10 µM [10]: 0.75 ×10⁻⁶ cm/s
- solubility [11]: 151 µg/mL (≈ 257 µM)
- logD [12]: 1.9
- CC50 at 72 h [13]: > 89000 nM
- EC50 (Hepatitis C virus): 980 nM

SMILES: COC(=O)[C@H](C)NP(=O)(OC[C@H]1O[C@@](C#N)(c2ccc3c(N)ncnn23)[C@](C)(O)[C@@H]1O)Oc1ccccc1 (stereo partly drawn)
- bioavailability [4]: 0.9%
- Cmax (Syrian golden hamster [5]): 290 nM
- Cmax (Syrian golden hamster [6]): 6350 nM
- hepatic extraction ratio at 1.5 h, 2 µM [7]: 0.9
- half-life at 2 µM [8]: 3.17 h
- Papp B→A at 10 µM [9]: 4.64 ×10⁻⁶ cm/s
- Papp A→B at 10 µM [10]: 0.41 ×10⁻⁶ cm/s
- logD [12]: 1.3
- CC50 at 72 h [13]: > 89000 nM
- EC50 (Hepatitis C virus): 1370 nM

Reference: ChEMBL document CHEMBL3120104, “Discovery of the first C-nucleoside HCV polymerase inhibitor (GS-6620) with demonstrated antiviral response in HCV infected patients” (J Med Chem, 2014)
